In ChEMBL document CHEMBL2086279, “Synthesis of novel Schiff base analogues of 4-amino-1,5-dimethyl-2-phenylpyrazol-3-one and their evaluation for antioxidant and anti-inflammatory activity” (Bioorg Med Chem, 2012):
The source made the active and inactive calls. The calls are words filed in the database; no cut-off is given here.

Assays:
[1] = test system: Radical scavenging activity; assay: Antioxidant activity assessed as DPPH free radical scavenging activity incubated for 30 mins; assay type: functional
Outline: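 Blois method, modified: 0.1 ml sample in ethanol (2.5–20 mg/mL) mixed with 4 ml 1.5 × 10^-5 M DPPH, kept dark at room temperature 30 min; absorbance at 520 nm used to calculate % radical scavenging.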

[2] = Solubility in DMSO; assay type: physicochemical
RAW264.7 [3] = assay: Inhibition of COX2 mRNA expression in mouse RAW264.7 cells at 50 ug/mL pre-treated for 30 mins before LPS stimulation measured 24 hrs post LPS challenge by RT-PCR; assay type: functional, cell-based
Outline: (§1)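 Cells pretreated with compound 30 min, then LPS 200 ng/mL for 24 h; total RNA extracted with TRIzol, quality checked by 260/280 absorbance; iNOS and COX-2 mRNA assessed by RT-PCR with gene-specific primers.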

RAW264.7 [4] = assay: Antiinflammatory activity in mouse RAW264.7 cells assessed as inhibition of LPS-induced nitric oxide production pre-treated for 30 mins before LPS stimulation measured 24 hrs post LPS challenge by Griess assay; assay type: functional, cell-based
Outline: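 LPS 200 ng/mL for 24 h after 30 min pretreatment at various concentrations; cells seeded 5 × 10^5/well overnight at 37 °C in DMEM/10% FBS. Nitrite in medium read with Griess reagent (1% sulfanilamide, 0.1% N-1-naphthylenediamine dihydrochloride, 2.5% phosphoric acid), 10 min, absorbance 570 nm, quantified against sodium nitrite standard curve.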

RAW264.7 [5] = assay: Cytotoxicity against mouse RAW264.7 cells assessed as change in cell viability at 50 ug/mL incubated for 24 hrs by MTT assay; assay type: cell-based; conditions: raw264.7, 24 h
Outline: (§2)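 RAW264.7 (passage ≤20, DMEM/10% FBS) seeded 5 × 10^4 cells/well, exposed to compound 24 h; MTT (5 mg/ml stock) added 4 h, formazan dissolved in 0.04 N HCl/isopropyl alcohol, OD read at 570 and 630 nm.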

RAW264.7 [6] = assay: Inhibition of iNOS mRNA expression in mouse RAW264.7 cells pre-treated for 30 mins before LPS stimulation measured 24 hrs post LPS challenge by RT-PCR; assay type: functional, cell-based; outline: as §1
RAW264.7 [7] = assay: Cytotoxicity against mouse RAW264.7 cells assessed as change in cell viability at 25 ug/mL incubated for 24 hrs by MTT assay; assay type: cell-based; conditions: raw264.7, 24 h; outline: as §2
RAW264.7 [8] = assay: Cytotoxicity against mouse RAW264.7 cells assessed as change in cell viability at 12 ug/mL incubated for 24 hrs by MTT assay; assay type: cell-based; conditions: raw264.7, 24 h; outline: as §2
RAW264.7 [9] = assay: Cytotoxicity against mouse RAW264.7 cells assessed as change in cell viability at 6 ug/mL incubated for 24 hrs by MTT assay; assay type: cell-based; conditions: raw264.7, 24 h; outline: as §2

Row | SMILES | IC50 [1] [µM] | also measured
1 | O=C1O[C@H]([C@@H](O)CO)C(O)=C1O [ASCORBIC ACID] | 0.41 | 
2 | Cc1c(/N=C/c2c(O)cc(O)cc2O)c(=O)n(-c2ccccc2)n1C | 0.44 | solubility [2]: Insoluble
3 | Cc1c(/N=C/c2ccc(O)cc2)c(=O)n(-c2ccccc2)n1C | 18.8 | 
4 | Cc1c(/N=C/c2ccccc2)c(=O)n(-c2ccccc2)n1C | 31.3 | 
5 | Cc1c(/N=C/c2ccc(Cl)cc2)c(=O)n(-c2ccccc2)n1C | 31.7 | 
6 | Cc1c(/N=C/c2ccccc2C=O)c(=O)n(-c2ccccc2)n1C | 34.5 | 
7 | Cc1c(/N=C/c2ccc(O)cc2O)c(=O)n(-c2ccccc2)n1C | 2.5 | 
8 | Cc1c(/N=C/c2ccccc2/C=N/c2c(C)n(C)n(-c3ccccc3)c2=O)c(=O)n(-c2ccccc2)n1C | 3.14 | 

Further lines, with some results ahead:

Row | IC50 [1] [µM] | SMILES | also measured
9 | 15.3 | COc1ccc(/C=N/c2c(C)n(C)n(-c3ccccc3)c2=O)cc1 | 
10 | 14.5 | COc1ccc(/C=N/c2c(C)n(C)n(-c3ccccc3)c2=O)c(OC)c1 | 
11 | 0.93 | Cc1c(/N=C/c2ccc(O)c(O)c2)c(=O)n(-c2ccccc2)n1C | inhibition (RAW264.7 [3]): Active; Activity (RAW264.7 [4]): Dose-dependent effect; Activity (RAW264.7 [5]): Non-toxic; inhibition (RAW264.7 [6]): Dose-dependent effect; Activity (RAW264.7 [7]): Non-toxic; Activity (RAW264.7 [8]): Non-toxic; Activity (RAW264.7 [9]): Non-toxic
12 | 7.27 | COc1ccc(/C=N/c2c(C)n(C)n(-c3ccccc3)c2=O)cc1OC | 
13 | 1.66 | COc1cc(/C=N/c2c(C)n(C)n(-c3ccccc3)c2=O)cc(OC)c1O | 
14 | 5.22 | COc1ccc(/C=N/c2c(C)n(C)n(-c3ccccc3)c2=O)cc1C | 
